# Screens as filed in PubChem BioAssay.
# TMEM16A inh: blocks the mouse calcium-activated chloride channel TMEM16A | Q8BHY3 | HEK293 TMEM16A/YFP iodide influx fluorescence, ionomycin | normalized B-score (activity score, 25-100; higher = stronger inhibition) at 10 µM | actives 1.2% (n = 310,000) | AID 588511;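 active = ratio plate-corrected score three or more library SD toward inhibition, starting fluorescence score within five deviations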;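 note: score derived from kinetic fluorescence span divided by baseline fluorescence per well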
# MT1-MMP act inh: inhibitors of human MT1-MMP activation; P50281; HT1080 RFP-PRO-GFP cells, GFP/RFP ratio fluorescence, overnight; percent of plate control window, DMSO zero; GFP/RFP ratio change, % at 20 µM; actives 0.061% (n = 360,000);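 active = GFP/RFP ratio change of at least 30% with cell ATP level not reduced by more than half and red fluorescence within 50% of control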
#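 Read-out: GFP/RFP fluorescence ratio; Test system: RFP-PRO-GFP reporter HT1080 cells; Compound dosing: single-point 20 µM compound, 1% DMSO; Times: overnight compound exposure at 37 °C.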
# TMEM16A act: mouse TMEM16A channel activation, primary screen | Q8BHY3 | HEK293 TMEM16A/YFP-H148Q/I152L, iodide quench fluorescence; hits give low values | B-score at 10 µM | actives 0.3% (n = 340,000) | AID 623877;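 active = fluorescence-ratio B-score plate-corrected deviation score at least 3 library SD below zero, with starting fluorescence score within 5 deviations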;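 note: channel opened by trigger with iodide after compound preincubation; score built on the fluorescence ratio of max minus min over baseline; more negative score means more quench and so TMEM16A activation or potentiation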
# DAGLB inhibitor: blocks human DAGLB lipase activity; HEK293T DAGLB membrane lysate, EnzChek fluorogenic substrate; inhibition, % at 5.17 µM; actives 0.059% (n = 340,000); in the data active = inhibition above about 34%;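 note: 0% = enzyme with vehicle and 100% = wells lacking enzyme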
# Target sequence (Q8NCG7 whole entry, looked up): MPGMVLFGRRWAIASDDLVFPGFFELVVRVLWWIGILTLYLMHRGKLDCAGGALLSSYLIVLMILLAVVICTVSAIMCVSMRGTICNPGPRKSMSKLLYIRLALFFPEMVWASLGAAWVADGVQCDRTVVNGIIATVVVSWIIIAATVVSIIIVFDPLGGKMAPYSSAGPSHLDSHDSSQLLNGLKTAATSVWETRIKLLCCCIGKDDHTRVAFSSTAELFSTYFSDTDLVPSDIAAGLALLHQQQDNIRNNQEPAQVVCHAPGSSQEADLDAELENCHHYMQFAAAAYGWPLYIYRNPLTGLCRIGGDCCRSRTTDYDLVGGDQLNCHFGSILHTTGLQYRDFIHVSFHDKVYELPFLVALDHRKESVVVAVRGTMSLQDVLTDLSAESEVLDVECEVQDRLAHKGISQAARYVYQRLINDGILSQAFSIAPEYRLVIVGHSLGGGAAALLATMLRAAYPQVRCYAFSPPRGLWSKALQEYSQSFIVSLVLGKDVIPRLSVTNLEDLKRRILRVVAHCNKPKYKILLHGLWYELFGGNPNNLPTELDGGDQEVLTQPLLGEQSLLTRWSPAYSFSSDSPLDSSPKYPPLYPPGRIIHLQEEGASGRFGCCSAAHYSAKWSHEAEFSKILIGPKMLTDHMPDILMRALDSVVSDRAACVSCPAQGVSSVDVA
# * marks the source's active call; other numbers are inactive results; i = inactive; · = no result shown. Hits are enriched below; roughly 1.3% of the tested compounds scored in any of these assays.
SMILES,TMEM16A inh,MT1-MMP act inh,TMEM16A act,DAGLB inhibitor
O=C(N/N=C/c1cn(Cc2ccccc2)c2ccccc12)c1ccncc1,100*,3.8,i,0.0
Cc1cc(OCc2cn(CC(=O)c3ccc(O)cc3)nn2)ccc1[N+](=O)[O-],·,-0.2,·,-3.0
CC(C)(C)c1ccc(C(=O)c2c[nH]c(C(=O)NCc3cccs3)c2)cc1,i,2.1,-8.1*,1.2
CN(c1ccccc1)S(=O)(=O)c1cccc(C(=O)NNC(=O)c2ccccc2)c1,25*,-3.7,i,-0.3
CC1(C)OC2OC(C(=O)N/N=C/c3ccccc3F)C3OC(C)(C)OC3C2O1 (stereo not given),i,-0.8,i,0.3
C1=C(CCNc2ncnc3nc[nH]c23)CCCC1,25*,-7.9,i,1.5
COc1ccc(-c2c(-c3cc(OC)cc(OC)c3)n(C)c3ccc(-c4ccc5[nH]ccc5c4)cc23)cc1,·,-4.7,i,-1.2
COc1ccc(OC)c2sc(N(CCN(C)C)C(=O)c3cc(Cl)sc3Cl)nc12,i,2.5,i,-2.0
CCCCn1c(N)c(N(C(=O)CSc2nnc(C)n2-c2ccccc2)C2CCCC2)c(=O)[nH]c1=O,·,-0.9,i,4.7
COc1cccc2cc3c(=O)oc4ccccc4c3nc12,i,1.0,-12.4*,-2.8
COc1cc(C(=O)NC(=S)NNC(=O)[C@H]2C[C@@H]2c2ccccc2)cc(OC)c1OC,25*,3.6,i,-0.1
CCNc1cc2n(c(=O)n1)CCc1cc(OC)c(OC)cc1-2,i,8.3,i,-0.8
Cc1cc(OC(C)C(=O)NCc2ccccn2)c2c(C)c(C)c(=O)oc2c1 (stereo not given),i,2.5,i,-3.9
COc1cccc(-c2nnn(CC(=O)Nc3ccc(C)cc3C)n2)c1OC,25*,4.3,i,3.1
CCCCCCCCCCS(=O)(=O)N/N=C/c1ccc([N+](=O)[O-])cc1,100*,-0.3,i,7.4
Clc1ccc(-c2nn3cnnc3s2)c(Cl)c1,25*,0.3,i,-1.5
Cc1ccc(S(=O)(=O)Nc2ccc(NC(=O)Nc3cccc(C(F)(F)F)c3)cc2)cc1,i,-3.8,i,-5.5
Cc1cc(Cl)ccc1OC(C)C(=O)Nc1ccc(S(=O)(=O)Nc2cnc3ccccc3n2)cc1 (stereo not given),100*,11.1,i,10.5
Cc1cc(Cl)ccc1OC(C)C(=O)Nc1ccc(C(=O)Nc2ccccc2C(=O)O)cc1 (stereo not given),100*,3.5,i,8.5
O=C(O)c1cc(-c2ccc(-c3c(-c4ccc5c(c4)OCO5)noc3-c3ccsc3)cc2)nc2ccccc12,100*,9.0,i,-0.6
CCc1c(-c2ccccc2F)ncn1Cc1cccc(-c2ccccc2)c1,·,14.0,·,·
C#CCOCCOCCOCCNc1nc(N2CCN(C(=O)CCCCCCCCCCNC(=O)[C@H](CCCCN)n3cc(C)nn3)CC2)nc(N2CCN(C(=O)CCCCCCCCCCNC(=O)[C@@H]([C@H](C)CC)n3cc(CCCCCN)nn3)CC2)n1,25*,4.0,-18.3*,3.4
O=S(=O)(NC1CCCCC1N1CCN(c2ccccc2F)CC1)c1ccc(Cl)cc1 (stereo not given),i,-4.8,-39.7*,-54.0
CC1CCN(S(=O)(=O)c2cc(C(=O)N3CCN(c4ccccc4)CC3)ccc2Br)CC1,·,-4.6,·,-2.2
COc1ccc2oc3c(ccc[n+]3C)c(=O)c2c1,·,-0.1,·,·
SMILES,TMEM16A inh,MT1-MMP act inh,TMEM16A act,DAGLB inhibitor
CC(C)n1c(CNC(=O)c2ccccc2F)nnc1SCC(=O)c1ccc(F)cc1,·,-0.6,i,5.1
CN1C(=O)N(CC(=O)Nc2ccc3c(c2)OCO3)C(=O)C12CCCCC2,·,-0.8,·,0.2
O=C(Nc1ccc2oc(-c3ccccc3)nc2c1)c1ccc2c(c1)OCCO2,25*,13.2,i,-2.3
CCOc1ccccc1NC(=O)COC(=O)c1c(CC)noc1C,·,0.6,i,-2.2
CC1(C(=O)NS(=O)(=O)C2CC2)CCCN(C(=O)c2ccco2)C1 (stereo not given),·,-0.9,·,·
CC(=O)NCCOc1nc(N2CCCCC2)nc(N2CCCCC2)n1,i,4.9,-7.01*,1.1
CN(c1cccc(NC(=O)c2ccc(N(C)S(=O)(=O)c3ccccc3)cc2)c1)S(C)(=O)=O,100*,-2.5,i,0.9
CCCCCn1c(N2CCC(Cc3ccccc3)CC2)nc2c1c(=O)[nH]c(=O)n2C,100*,-8.3,i,5.6
C[C@@H]1CCCCO[C@H](CN(C)C(=O)C2CCCCC2)[C@@H](C)CN([C@H](C)CO)C(=O)c2cc(N(C)C)ccc2O1,·,-0.8,·,-2.3
O=C1CC(c2ccsc2)c2ccc3ccccc3c2N1 (stereo not given),i,-0.5,i,0.5
COc1cc(/C=C2\SC(=S)N(CCC(=O)Nc3ccccc3)C2=O)cc(OC)c1OC,i,10.6,i,-0.6
Cc1cc(Cl)ccc1OC(C)C(=O)Nc1ccc(S(=O)(=O)N2CCOCC2)cc1 (stereo not given),i,-2.3,i,-0.4
CCCCCCc1cc2cc(S(=O)(=O)c3ccc(Cl)cc3)c(=O)oc2cc1O,i,-5.2,i,0.6
O=C(Nc1ccc(C(F)(F)F)cc1)C1CCN(c2cnccn2)CC1,i,0.8,i,0.4
CN1/C(=C\C(=O)C(F)F)C(C)(C)c2ccccc21,i,6.5,i,-2.1
O=[N+]([O-])c1cc(S(=O)(=O)Nc2cccc(C(F)(F)F)c2)ccc1-n1nnc2ccccc21,100*,6.3,i,17.4
O=[N+]([O-])c1cnc(Nc2ccccc2)nc1Nc1ccccc1,i,-4.1,i,-2.6
COc1cccc(C(=O)OC(C)C(=O)NCC2CCCCC2)c1 (stereo not given),·,2.1,i,0.5
CC(Sc1nc(N)cc(=O)[nH]1)C(=O)NC1CCCCC1 (stereo not given),i,9.3,-9.67*,-2.2
Cc1nnc(SCCOC(N)=O)n1C,·,0.2,i,-0.7
NS(=O)(=O)c1ccc(CNC(=S)Nc2ccc(Cl)c(Cl)c2)cc1,i,-1.2,-5.27*,-0.4
Cc1occc1C(=O)N1CCN(c2ncccn2)CC1,i,5.9,-50.4*,-2.3
Cc1nn(-c2ccccc2)c2nc(C(F)(F)F)[nH]c(=O)c12,i,1.7,i,4.9
Cc1oc2c(C)c3oc(=O)c(CCC(=O)NCCN4CCOCC4)c(C)c3cc2c1C,i,4.4,i,-1.5
O=C(COC(=O)c1ccc(F)cc1)NC1CC1,·,2.1,i,-1.8
O=[N+]([O-])c1ccc(NNC(=S)Nc2ccc(F)cc2)cc1,100*,3.1,i,8.3
COc1nc(C)cc(C)c1S(=O)(=O)c1ccccc1C,i,-4.2,i,-0.1
Nc1c(/C=C2/C=CC(=O)C(O)=C2)c(=O)nc2sc(CC(=O)N3CCCCC3)nn12,i,-60.3,-5.45*,4.6
